# According to ChEMBL document CHEMBL1156979, “The impact of polyether chain length on the iron clearing efficiency and physiochemical properties of desferrithiocin analogues” (J Med Chem, 2010):
# Active and inactive are the calls of the source. The rule behind the calls is not given here.
# Experiments:
# [1] = tested on: Rattus norvegicus; test: Iron-clearing efficiency in non-iron-overloaded and bile duct-cannulated Sprague-Dawley rat at 300 umol/kg, po after 48 hrs relative to control; assay type: functional
# Outline: (§1)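 Non-iron-overloaded male Sprague-Dawley rats (400–450 g), bile duct-cannulated, given a single oral dose of 300 μmol/kg, either by gavage as monosodium salt or in capsules. Bile was collected at 3 h intervals for up to 48 h and urine every 24 h. Iron was measured by flame absorption spectroscopy. ICE = 24-h iron excretion of treated rats minus controls, divided by theoretical output (2:1 ligand:iron); percent. Mean ± SEM; one-tailed t-test.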
# [2] = tested on: Rattus norvegicus; test: Iron-clearing efficiency in non-iron-overloaded and bile duct-cannulated Sprague-Dawley rat assessed as reduction of liver iron content at 384 umol/kg, po qd for 10 days relative to control; assay type: functional; set-up: scale not given: the % may be the effect or the level left
# Outline: (§2)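 Male Sprague-Dawley rats (300–350 g) were fasted overnight and dosed orally once daily for 10 d. Dosing was 384 μmol/kg/d in gelatin capsules (n = 5) or by gavage as monosodium salt (n = 10), or 192 (n = 6) or 384 μmol/kg/d (n = 5) in capsules. Rats were fed ~3 h post-dose. Age-matched untreated controls (n = 12). Kidney, liver, heart and pancreas were taken on day 11, wet-ashed (120 °C, then H2O2), and iron was measured by flame absorption spectroscopy.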
# [3] = tested on: Rattus norvegicus; test: Toxicity in Sprague-Dawley rat assessed as histopathological examination at 192 umol/kg, po qd for 10 days; assay type: organism-based; conditions: in vivo, 240 h
# Outline: (§3)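 Male Sprague-Dawley rats (300–350 g), fasted overnight, were dosed orally once daily for 10 d. Dosing was 384 μmol/kg/d (capsules or by gavage as monosodium salt) or 192 μmol/kg/d (capsules). Age-matched untreated controls. Rats were euthanized 24 h after the last dose (day 11), and extensive tissues were examined histopathologically.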
# [4] = Ratio of iron-clearing efficiency in iron-overloaded Cebus apella at 75 umol/kg, po to iron-clearing efficiency in non-iron-overloaded and bile duct-cannulated Sprague-Dawley rat at 300 umol/kg, po after 48 hrs; assay type: functional, organism-based
# Outline: (§4)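 Iron-overloaded Cebus apella (3.5–4 kg; iv iron dextran to about 500 mg Fe/kg, ≥60 days before use) dosed orally at 75 μmol/kg, by gavage as monosodium salt (1 equiv NaOH in distilled water) or in capsules. Feces and urine collected every 24 h from 4 days pre-drug to 5 days post-drug; iron by flame absorption spectroscopy. ICE = 2-day post-drug iron minus 4-day baseline average, divided by theoretical output (2:1 ligand:iron); percent. Performance ratio = mean primate ICE/rodent ICE.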
# [5] = tested on: Rattus norvegicus; test: Iron-clearing efficiency in non-iron-overloaded and bile duct-cannulated Sprague-Dawley rat assessed as time required to maximum bile iron excretion at 300 umol/kg, po after 12 to 15 hrs; assay type: functional, organism-based; outline: as §1
# [6] = tested on: Rattus norvegicus; test: Toxicity in Sprague-Dawley rat assessed as mild to moderate vacuolar degeneration of proximal tubular epithelial cells at 384 umol/kg, po qd for 10 days; assay type: organism-based, Epithelial cell; conditions: in vivo, 240 h; outline: as §3
# [7] = tested on: Rattus norvegicus; test: Iron-clearing efficiency in non-iron-overloaded and bile duct-cannulated Sprague-Dawley rat assessed as reduction of pancreatic iron content at 384 umol/kg, po qd for 10 days relative to control; assay type: functional, organism-based; outline: as §2
# [8] = tested on: Sapajus apella; test: Iron-clearing efficiency in iron-overloaded Cebus apella assessed as feces iron excretion at 75 umol/kg, po measured daily once for 5 days by lame absorption spectroscopy relative to control; assay type: functional
# [9] = tested on: Sapajus apella; test: Iron-clearing efficiency in iron-overloaded Cebus apella assessed as urine iron excretion at 75 umol/kg, po measured daily once for 5 days by lame absorption spectroscopy relative to control; assay type: functional
# [10] = tested on: Rattus norvegicus; test: Iron-clearing efficiency in non-iron-overloaded and bile duct-cannulated Sprague-Dawley rat assessed as reduction of renal iron content at 192 umol/kg, po qd for 10 days relative to control; assay type: functional; set-up: scale not given: the % may be the effect or the level left; outline: as §2
# [11] = tested on: Rattus norvegicus; test: Iron-clearing efficiency in non-iron-overloaded and bile duct-cannulated Sprague-Dawley rat assessed as reduction of renal iron content at 384 umol/kg, po qd for 10 days relative to control; assay type: functional; set-up: scale not given: the % may be the effect or the level left; outline: as §2
# [12] = tested on: Sapajus apella; test: Iron-clearing efficiency in iron-overloaded Cebus apella at 75 umol/kg, po measured daily once for 2 days by flame absorption spectroscopy relative to control; assay type: functional; outline: as §4
# [13] = tested on: Rattus norvegicus; test: Renal toxicity in Sprague-Dawley rat at 384 umol/kg, po qd for 10 days; assay type: organism-based; conditions: in vivo, 240 h; outline: as §3
# [14] = tested on: Rattus norvegicus; test: Iron-clearing efficiency in non-iron-overloaded and bile duct-cannulated Sprague-Dawley rat assessed as reduction of pancreatic iron content at 192 umol/kg, po qd for 10 days relative to control; assay type: functional, organism-based; outline: as §2
# [15] = tested on: Rattus norvegicus; test: Iron-clearing efficiency in non-iron-overloaded and bile duct-cannulated Sprague-Dawley rat assessed as reduction of cardiac iron content at 384 umol/kg, po qd for 10 days relative to control; assay type: functional, organism-based; conditions: Heart; outline: as §2
# [16] = tested on: Rattus norvegicus; test: Iron-clearing efficiency in non-iron-overloaded and bile duct-cannulated Sprague-Dawley rat assessed as reduction of liver iron content at 192 umol/kg, po qd for 10 days relative to control; assay type: functional; set-up: scale not given: the % may be the effect or the level left; outline: as §2
# [17] = tested on: Rattus norvegicus; test: Iron-clearing efficiency in non-iron-overloaded and bile duct-cannulated Sprague-Dawley rat assessed as urine iron excretion at 300 umol/kg, po after 48 hrs relative to control; assay type: functional
# [18] = tested on: Rattus norvegicus; test: Iron-clearing efficiency in non-iron-overloaded and bile duct-cannulated Sprague-Dawley rat assessed as reduction of cardiac iron content at 192 umol/kg, po qd for 10 days relative to control; assay type: functional, organism-based; conditions: Heart; outline: as §2
# [19] = tested on: Rattus norvegicus; test: Iron-clearing efficiency in non-iron-overloaded and bile duct-cannulated Sprague-Dawley rat assessed as bile iron excretion at 300 umol/kg, po up to 48 hrs; assay type: functional, organism-based; outline: as §1
# [20] = Octanol-water partition coefficient, log P in Tris buffer at pH 7.4 by shake flask method; assay type: physicochemical
# Outline: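 Octanol/water partition was measured at pH 7.4 (Tris buffer) by the shake-flask direct method. The fraction of drug in octanol is expressed as log P_app.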
# [21] = tested on: Rattus norvegicus; test: Iron-clearing efficiency in non-iron-overloaded and bile duct-cannulated Sprague-Dawley rat assessed as reduction of pancreatic iron content at 384 umol/kg, po qd for 10 days administered as gelatin capsules; assay type: functional, organism-based; outline: as §2
# [22] = tested on: Rattus norvegicus; test: Iron-clearing efficiency in non-iron-overloaded and bile duct-cannulated Sprague-Dawley rat assessed as reduction of liver iron stores at 384 umol/kg, po qd for 10 days
# [23] = tested on: Rattus norvegicus; test: Iron-clearing efficiency in non-iron-overloaded and bile duct-cannulated Sprague-Dawley rat assessed as reduction of pancreatic iron content at 384 umol/kg, po qd for 10 days administered as monosodium salt; assay type: functional, organism-based; outline: as §2
# [24] = tested on: Sapajus apella; test: Iron-clearing efficiency in iron-overloaded Cebus apella assessed as reduction of liver iron stores at 384 umol/kg, po qd for 28 days; assay type: functional, organism-based
# [25] = tested on: Rattus norvegicus; test: Iron-clearing efficiency in non-iron-overloaded and bile duct-cannulated Sprague-Dawley rat assessed as time required to maximum bile iron excretion at 300 umol/kg, po; assay type: functional; outline: as §1
# [26] = tested on: Sapajus apella; test: Iron-clearing efficiency in iron-overloaded Cebus apella assessed as urine iron excretion at 150 umol/kg, po measured daily once for 5 days by lame absorption spectroscopy relative to control; assay type: functional
# [27] = tested on: Sapajus apella; test: Iron-clearing efficiency in iron-overloaded Cebus apella assessed as feces iron excretion at 150 umol/kg, po measured daily once for 5 days by lame absorption spectroscopy relative to control; assay type: functional
# [28] = tested on: Rattus norvegicus; test: Iron-clearing efficiency in non-iron-overloaded and bile duct-cannulated Sprague-Dawley rat assessed as bile iron excretion at 300 umol/kg, po up to 12 hrs; assay type: functional, organism-based; outline: as §1
# [29] = tested on: Sapajus apella; test: Iron-clearing efficiency in iron-overloaded Cebus apella at 150 umol/kg, po measured daily once for 2 days by flame absorption spectroscopy relative to control; assay type: functional
# [30] = tested on: Rattus norvegicus; test: Iron-clearing efficiency in non-iron-overloaded and bile duct-cannulated Sprague-Dawley rat assessed as complete bile iron excretion at 300 umol/kg, po; assay type: functional; outline: as §1
compound,measurement,setting,value
CCOC(=O)[C@@]1(C)CSC(c2ccc(OCCOCCOC)cc2O)=N1,Activity,[1],25.9%
same,Activity,[2],59.1%
same,Activity,[3],Non-toxic
same,Ratio,[4],0.3
same,Activity,[5],inactive
same,Activity,[6],Toxic
same,Activity,[7],inactive
same,Activity,[8],98%
same,Activity,[9],2%
same,Activity,[10],12.6%
same,Activity,[11],32.1%
same,Activity,[12],8.8%
same,Activity,[13],Toxic
same,Activity,[14],inactive
same,Activity,[15],inactive
same,Activity,[16],27%
same,Activity,[17],1%
same,Activity,[18],inactive
same,Activity,[19],Active
same,logD,[20],3
COCCOCCOc1ccc(C2=N[C@@](C)(C(=O)O)CS2)c(O)c1,Activity,[21],inactive
same,Activity,[22],Active
same,Activity,[23],Active
same,Ratio,[4],1
same,Activity,[5],inactive
same,Activity,[24],Active
same,Activity,[19],Active
COCCOCCOCCOc1ccc(C2=N[C@@](C)(C(=O)O)CS2)c(O)c1,Time,[25],3 h
same,Activity,[26],4%
same,Activity,[27],96%
same,Activity,[28],Active
same,Activity,[29],25.4%
C[C@]1(C(=O)[O-])CSC(c2ccc(O)cc2O)=N1.[Na+] [DEFERITRIN SODIUM],Time,[25],3 h
same,Time,[30],9 h
same,Activity,[26],12%
same,Activity,[27],88%
same,Activity,[29],16.8%
COc1ccc(C2=N[C@@](C)(C(=O)[O-])CS2)c(O)c1.[Na+],Activity,[26],9%
same,Activity,[27],91%
same,Activity,[29],24.4%
